According to paper PMC4131791 (Memórias do Instituto Oswaldo Cruz, 2014):
In brackets after ≈: the same amount, converted by molar mass.

Test system: Trypanosoma cruzi (Tulahuen strain) expressing β-galactosidase, trypomastigote and amastigote forms
Type: cell-based
Settings: L929, read-out: IC50 of the positive control
In short: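 L929 fibroblasts were seeded at 4,000/well in phenol red-free RPMI-1640 with 10% FBS and glutamine, then left overnight at 37 °C with 5% CO2. Cells were infected with β-galactosidase Tulahuen trypomastigotes at 40,000/well for 2 h, and free parasites were washed out. After 48 h, test compound (about 100-2 µM, triplicate, from DMSO stocks) was added. After seven days of culture, 100 µM CPRG with 0.1% Nonidet P-40 was added overnight at 37 °C and A570 read. Results were expressed as % growth inhibition, with IC50 by linear interpolation. Benznidazole served as positive control.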

IC50: 1 mg/L (≈ 3.84 µM)
Structure (SMILES): O=C(Cn1ccnc1[N+](=O)[O-])NCc1ccccc1 [Benznidazole, benznidazole]
